Assay outcomes as filed in PubChem.
TAAR1 agonist: human TAAR1 agonism; Q96RJ0; CHO RD-HGA16 TAAR1, Fluo-8 calcium fluorescence; vehicle wells 0%, saturating PEA agonist 100%; activation, % at 3 µM; 0.99% of 360,000 active;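 active = activation above the mean activation of all test compounds in the run plus 3 SD, cut at about 38% in these data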
Target sequence (Q96RJ0 whole entry, looked up): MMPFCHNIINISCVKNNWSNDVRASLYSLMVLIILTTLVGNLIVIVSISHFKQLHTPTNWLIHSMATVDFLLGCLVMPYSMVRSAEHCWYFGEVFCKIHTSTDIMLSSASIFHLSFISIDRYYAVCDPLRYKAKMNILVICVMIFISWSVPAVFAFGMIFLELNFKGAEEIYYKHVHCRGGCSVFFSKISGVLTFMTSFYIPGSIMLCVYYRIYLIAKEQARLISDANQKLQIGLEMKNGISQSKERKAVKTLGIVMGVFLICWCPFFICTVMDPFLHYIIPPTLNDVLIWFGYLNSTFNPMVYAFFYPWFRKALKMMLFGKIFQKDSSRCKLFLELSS
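System: CHO-derived RD-HGA16 cells with stable Gα16 and human TAAR1. Times: 17-24 h plating, Fluo-8 75 min 37 °C, 30 min RT. Measured by: calcium-sensitive Fluo-8 signal, excitation 470-495, emission 515-575 nm. Read-out basis: % activation relative to PEA EC100 response. Control set: DMSO and PEA EC100. Repeats: no replicates (n 1).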
TAAR1 antag: antagonists of human TAAR1; Q96RJ0; CHO RD-HGA16 TAAR1, Fluo-8 calcium fluorescence, antagonist; inhibition, % at 3 µM; 1.5% of 360,000 active; AID 624466;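 active = inhibition above a per-plate cutoff, the mean inhibition of test compounds on that plate plus 3 SD, cut at about 49% in these data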;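 note: 0% = DMSO plus EC80 beta-PEA response and 100% = DMSO alone without agonist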
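Material: CHO RD-HGA16 cells bearing hTAAR1; compound dosing: one-point dosing, 3 µM nominal final; schedule: dye loading 75 min at 37 °C, then 30 min room temperature; measured by: calcium fluorescence with Fluo-8; control set: vehicle and agonist controls; replication: n of 1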
OX1R antag-1: human HCRTR1 antagonism; inhibition, % at 5 µM; O43613; 0.43% of 330,000 active; CHO/OX1R cells, Fluo-8 calcium fluorescence, orexin A;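 active = inhibition above its plate's threshold, mean inhibition of all tested compounds on the plate plus 3 SD, cut at about 37% in these data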;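 note: 0% = orexin A challenge wells and 100% = SB-334867-A antagonist wells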
CHO parental Ca: counter-screen: ATP calcium response change in parental CHO cells; parental CHO-K1, ATP-induced calcium, Fluo-8 fluorescence; inhibition, % at 5.6 µM; 0.63% of 330,000 active;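 active = inhibition above that plate's mean sample inhibition plus 3 SD, cut at about 26% in these data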;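 note: 0% = ATP-challenged DMSO wells and 100% = DMSO wells without ATP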
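material = parental CHO cells | also added = ATP as calcium-mobilizing challenge | dosing = single point at 5.6 µM | detection = intracellular calcium via Fluo-8 no-wash fluorescent dye | read-out = % inhibition | benchmarks = low control ATP plus DMSO, high control DMSO only | repeats = one well per compound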
OX1R antag-2: blocks the human orexin 1 receptor; O43613; OX1R-expressing cells, FRET antagonist read-out; inhibition, % at 6.6 µM; 1.8% of 330,000 active; AID 485270; in the data active = inhibition mostly above about 38%, no sharp cut-off; inactive = mostly below about 40%;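 note: 0% = agonist challenge alone and 100% = reference antagonist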
GPR7 antagonist: human neuropeptides B/W receptor 1 antagonism; GPR7-expressing cells, fluorescence antagonist assay; 1.1% of 290,000 active; P48145; AID 1861; inhibition, % at 4.4 µM; in the data active = inhibition above about 16%, passing the limit was not always enough;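 note: cells stimulated with the agonist NPW; 0% = agonist with vehicle and 100% = vehicle without agonist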
Target sequence (P48145 whole entry, looked up): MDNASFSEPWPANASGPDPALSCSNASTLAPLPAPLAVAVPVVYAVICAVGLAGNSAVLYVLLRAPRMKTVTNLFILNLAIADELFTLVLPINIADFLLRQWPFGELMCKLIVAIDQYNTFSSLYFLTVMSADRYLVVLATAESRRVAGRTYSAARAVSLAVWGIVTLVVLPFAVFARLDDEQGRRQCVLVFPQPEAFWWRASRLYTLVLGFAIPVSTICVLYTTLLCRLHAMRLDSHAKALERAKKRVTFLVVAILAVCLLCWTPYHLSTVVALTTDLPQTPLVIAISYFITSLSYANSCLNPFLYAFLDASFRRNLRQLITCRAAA
* hit, by the source's call; / = no result given. The list is not random: actives were taken first. Their share in the collection is about 4.5%.

SMILES	TAAR1 agonist	TAAR1 antag	OX1R antag-1	CHO parental Ca	OX1R antag-2	GPR7 antagonist
COC(=O)[C@]12C[C@H](CC(=O)NCCC(C)C)C(=O)N(Cc3ccc4c(c3)OCO4)C1=C[C@H](COCc1ccccc1)O[C@@H]2C	-2	-32	/	/	/	/
CCOc1cccc(-c2c(C(=O)N/N=C/c3ccco3)nnn2-c2nonc2N)c1	/	/	-17	-4	10	-5
NC(=O)N/N=C/c1cn(-c2ccccc2)nc1-c1cccs1	3	3	-12	-7	28	-7
O=C1CC(=O)c2c1cccc2[N+](=O)[O-]	/	/	/	/	/	-13
Cc1ccc(NC(=O)CSc2nnc3ccc(-c4cccnc4)nn23)cc1	1	-1	-19	-15	39	/
Cc1[nH]n(-c2ccccc2)c(=O)c1/C=N/NC(=O)c1ccc(O)cc1O	/	/	-21	-11	37*	0
CC(C)(C)NC(=O)C1CCC(CNS(=O)(=O)c2cccc3nsnc23)CC1 (centres undefined)	42*	76*	-13	-4	39	-15
O=C1C=C(/C=C/C2C=CC=CC2)C[C@@H](c2ccc(Cl)cc2)C1 (some centres undefined)	-2	-12	-28	-32	-4	/
CCC1(c2ccccc2)NC(=O)N(CC(=O)Nc2ccccc2N2CCCC2)C1=O (centres undefined)	39*	3	-3	-1	17	/
Cc1nnc(NC(=O)Nc2cccc(Cl)c2)s1	43*	36	-11	4	35	-3
O=C(NC[C@@H]1CCCO1)c1cccc2c1C(=O)c1ccc(Cl)cc1S2(=O)=O	7	26	-12	-12	45*	/
COCCn1c(SCC(=O)Nc2ccc3c(c2)OCCO3)nnc1-c1c[nH]c2ccccc12	3	7	6	-31	50*	7
CC1=C(C(=O)N2CCOCC2)CC(CC(=O)NCC2CCCCC2)C(=O)N1Cc1ccc(C(C)(C)C)cc1 (centres undefined)	2	-10	/	/	/	/
O=C(COC(=O)c1ccc([N+](=O)[O-])o1)NCCc1ccccc1	17	-7	6	-5	32*	/
NS(=O)(=O)c1ccc(Nc2ncccc2[N+](=O)[O-])cc1	4	12	1	4	58*	-1
CCN(CC)c1ccc(/C=N/NC(=O)c2cccc(S(=O)(=O)N3CCOCC3)c2)c(O)c1	1	1	-7	-11	66*	-5
Cc1ccccc1CN(C)Cc1cc(=O)oc2c(C)c(C)ccc12	-1	51*	-2	6	20	14
Cc1ccc(S(=O)(=O)N2c3ccccc3OC(C(=O)OC(C)(C)C)(C(=O)OC(C)(C)C)C2CC(=O)c2ccccc2)cc1 (centres undefined)	-1	-22	/	/	/	/
C[C@H](c1ccccc1)N1C[C@@H](COCc2ccccc2)Oc2cccc(Oc3ccc(F)cc3)c2S1(=O)=O	3	-5	/	/	/	/
Fc1ccccc1CSc1nncn1NCc1cccs1	9	13	-7	5	10	19*
O=C(NCC1CCN(C(=O)C(=O)c2cc3ccccc3o2)CC1)c1ccc2c(c1)OCC2	4	-29	/	/	/	/
O=C(Nc1ccc(OCc2ccccc2)cc1)c1cccs1	7	25	-13	15	17	0
Cc1ccc(NC(=O)c2cc(-c3ccc(C)c(C)c3O)n[nH]2)cc1C	1	13	-8	1	14	-7
CCOC(=O)CN1C(=O)[C@]2(OCCC=C[C@H]2C)c2ccccc21	0	-5	/	/	/	/
CCNC(=O)C1(C)CCN(C(=O)c2cc(F)ccc2C)C1 (centres undefined)	3	-13	/	/	/	/
SMILES	TAAR1 agonist	TAAR1 antag	OX1R antag-1	CHO parental Ca	OX1R antag-2	GPR7 antagonist
O=C(Nc1ccc(Cl)cc1)Nc1ccccc1NS(=O)(=O)c1cccs1	15	9	-26	-7	60*	-13
COc1c(OC(C)=O)c(=O)n2c3ccccc3c3ccnc1c32	1	1	-14	-12	52*	/
CN1CCN(C(=O)/C=C/c2ccc([N+](=O)[O-])cc2)CC1	1	15	-7	-10	61*	-5
CC(OC(=O)c1ccccc1Br)C(=O)Nc1nc(-c2cccc([N+](=O)[O-])c2)cs1 (centres undefined)	5	6	-16	-13	2	-6
CC(C)C[C@H]1CN=C(Nc2ccccc2)N1CCc1cccc(F)c1	/	/	87*	50*	8	/
COc1ccc(CSc2nc3ccccc3c(=O)[nH]2)cc1F	16	50*	-11	-9	17	-13
CCOC(=O)c1c(CSc2ccccc2)n(C)c2cc(Br)c(OCC(O)CNC(CO)(CO)CO)cc12 (centres undefined)	2	29	45	90*	13	-10
O=C(C(=O)N1CCCN(Cc2ccc(F)cc2)CC1)c1ccccc1	0	-12	/	/	/	/
CSCCC(C(=O)Nc1c(C)cccc1C)N(Cc1ccccc1)Cc1ccccc1 (centres undefined)	1	4	/	/	/	/
Cc1[nH]c2ccccc2c1CN1CCC(Cc2ccccc2)CC1	41*	7	-15	-7	21	4
C=CCSc1nnc(-c2ccc([N+](=O)[O-])cc2)o1	6	4	-9	-2	42	-5
COC(=O)Cn1c(=NC(=O)c2cccc(OC)c2)sc2cc(OC)ccc21	6	49*	-12	1	7	-9
COc1ccc2oc3cc(NCCN(C)C)ccc3c(=O)c2c1	0	6	/	/	/	/
Cc1nc2cc(OC3(C)CCN(Cc4ccc(OC(F)(F)F)cc4)C3)ccc2s1 (centres undefined)	7	3	/	/	/	/
Cc1ccc(NS(=O)(=O)c2cc(C(=O)NCCSc3ccc(C)cc3)ccc2C)cc1	7	15	-16	2	12	-10
CC(C)Nc1nc(NC(C)(C)C)nc(Oc2ccc(=O)n(C)n2)n1	39*	-1	0	-16	11	-10
CN(C)c1ccc(NC(=O)c2sc(SCC(=O)Nc3nccs3)nc2N)cc1	20	67*	22	0	15	-6
CC(C)(C)C1CCN2CCCC(c3ccccc3)(C1)C2=O (centres undefined)	-2	-8	/	/	/	/
Cc1ccc(S(=O)(=O)N2CC3(O)CN(C(=O)OC(C)C)N(C(=O)OC(C)C)CC3(OC(=O)NCc3ccccc3F)C2)cc1 (centres undefined)	9	60*	/	/	/	/
CCOC(=O)C1=C(COC(=O)c2ccccc2OC)NC(=O)NC1C (centres undefined)	14	49*	/	/	/	/
COc1ccccc1C(CC(=O)c1ccccc1)C(=O)c1ccccc1 (centres undefined)	6	73*	/	/	/	/
Cc1nc2ccc(NS(=O)(=O)c3ccc(C)c(C)c3)cc2s1	19	12	32	55*	37	13
